Experimental data reported in BindingDB's records for doi:10.1016/j.bmc.2013.06.068 (University of Maryland, 2013).

Experiments:
[1] = target: Sigma non-opioid intracellular receptor 1 (Rattus norvegicus, UniProt Q9R0C9); assay: Displacement of [3H](+)-pentazocine from sigma 1 receptor in rat brain homogenates after 120 mins by liquid scintillation counting
How it was run: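 σ1 sites labelled with 5 nM [3H](+)-pentazocine in rat brain homogenate; nonspecific binding defined with 10 μM haloperidol. Up to 12 competitor concentrations, incubated 120 min at 25 °C. Terminated by vacuum filtration onto PEI-soaked GF/B filters, bound radioactivity counted by liquid scintillation. Ki obtained by Cheng–Prusoff.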

[2] = target: Kappa-type opioid receptor (Homo sapiens, UniProt P41145); assay: Displacement of [3H]U69,593 from human kappa opioid receptor expressed in CHO cells after 120 mins by liquid scintillation counting
Kappa-type opioid receptor, sequence (P41145 whole entry): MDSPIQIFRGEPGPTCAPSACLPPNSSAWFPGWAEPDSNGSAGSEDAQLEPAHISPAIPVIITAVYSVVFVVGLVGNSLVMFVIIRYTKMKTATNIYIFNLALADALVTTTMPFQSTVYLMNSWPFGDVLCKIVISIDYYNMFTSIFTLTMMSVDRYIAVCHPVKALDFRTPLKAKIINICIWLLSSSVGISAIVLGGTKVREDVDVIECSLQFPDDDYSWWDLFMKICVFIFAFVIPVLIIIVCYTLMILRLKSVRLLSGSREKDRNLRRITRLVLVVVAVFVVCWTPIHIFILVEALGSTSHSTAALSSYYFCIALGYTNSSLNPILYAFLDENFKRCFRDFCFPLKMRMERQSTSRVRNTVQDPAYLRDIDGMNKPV
How it was run: (§1)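 Membranes from CHO cells stably expressing human μ, δ or κ opioid receptor. Radioligands: μ 1.3 nM [3H]DAMGO, δ 1.2 nM [3H]DPDPE, κ 1.7 nM [3H]U69,593; nonspecific with 1 μM of the matching unlabelled ligand.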

[3] = target: Delta-type opioid receptor (Homo sapiens, UniProt P41143); assay: Displacement of [3H]DPDPE from human delta opioid receptor expressed in CHO cells after 120 mins by liquid scintillation counting; how it was run: as §1
Delta-type opioid receptor, sequence (P41143 whole entry): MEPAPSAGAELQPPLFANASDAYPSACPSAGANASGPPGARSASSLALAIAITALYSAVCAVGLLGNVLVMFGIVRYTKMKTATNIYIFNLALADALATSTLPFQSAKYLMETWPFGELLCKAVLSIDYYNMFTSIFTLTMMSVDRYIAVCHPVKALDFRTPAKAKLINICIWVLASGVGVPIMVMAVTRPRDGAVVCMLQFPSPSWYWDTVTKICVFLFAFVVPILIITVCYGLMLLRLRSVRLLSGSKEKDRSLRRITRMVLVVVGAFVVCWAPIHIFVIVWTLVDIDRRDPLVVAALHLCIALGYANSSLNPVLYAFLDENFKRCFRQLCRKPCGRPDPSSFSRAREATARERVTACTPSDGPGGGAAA

[4] = target: Mu-type opioid receptor (Homo sapiens, UniProt P35372); assay: Displacement of [3H]DAMGO from human mu opioid receptor expressed in CHO cells after 120 mins by liquid scintillation counting; how it was run: as §1
Mu-type opioid receptor, sequence (P35372 whole entry): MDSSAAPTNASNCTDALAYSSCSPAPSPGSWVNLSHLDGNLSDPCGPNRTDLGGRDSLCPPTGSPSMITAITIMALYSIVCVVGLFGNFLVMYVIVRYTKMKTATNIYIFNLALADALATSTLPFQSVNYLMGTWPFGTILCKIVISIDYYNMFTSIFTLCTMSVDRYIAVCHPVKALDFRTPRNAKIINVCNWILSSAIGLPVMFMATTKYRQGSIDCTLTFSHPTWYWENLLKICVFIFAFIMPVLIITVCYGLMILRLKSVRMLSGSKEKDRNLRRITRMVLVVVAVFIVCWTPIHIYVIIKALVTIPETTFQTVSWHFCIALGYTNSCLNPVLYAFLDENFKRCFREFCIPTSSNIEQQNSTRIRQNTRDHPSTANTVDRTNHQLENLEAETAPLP

Sigma non-opioid intracellular receptor 1, sequence (Q9R0C9 whole entry): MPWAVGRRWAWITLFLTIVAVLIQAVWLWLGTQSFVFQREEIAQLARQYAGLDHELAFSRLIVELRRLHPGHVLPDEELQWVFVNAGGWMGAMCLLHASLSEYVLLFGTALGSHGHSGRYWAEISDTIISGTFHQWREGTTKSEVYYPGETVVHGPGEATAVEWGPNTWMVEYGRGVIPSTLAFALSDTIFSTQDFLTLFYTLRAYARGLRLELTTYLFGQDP

| SMILES | Ki [1] [µM] | Ki [2] [µM] | Ki [3] [µM] | Ki [4] [µM] |
| --- | --- | --- | --- | --- |
| CN(CCc1ccccc1)[C@H]1CCCC[C@@H]1O | 0.12 | > 10 | > 10 | > 10 |
| CN(C)[C@H]1CCCC[C@@H]1OC/C=C/c1ccccc1 | 0.0046 | > 10 | > 10 | 4.2 |
| CN(CCCc1ccccc1)[C@H]1CCCC[C@@H]1OCCCc1ccccc1 | 0.79 | 2.2 | 6.2 | 3.1 |
| CN(CCCc1ccccc1)[C@H]1CCCC[C@@H]1O | 0.019 | > 10 | > 10 |  |
| CN(CCc1ccccc1)[C@H]1CCCC[C@@H]1OCCCc1ccccc1 | 0.084 |  | > 10 | 1.6 |
| CN(C)[C@H]1CCCC[C@@H]1OCCCc1ccccc1 | 0.059 | > 10 | > 10 | 2.3 |
